IC50 data for 17 compounds are collected here from ChEMBL document CHEMBL2010663, “Iodine-catalyzed condensation of isatin with indoles: a facile synthesis of di(indolyl)indolin-2-ones and evaluation of their cytotoxicity” (Bioorg Med Chem Lett, 2012).

Assay [1] concerns SK-N-SH. In words: Cytotoxicity against human SK-N-SH cells after 48 hrs by MTT assay. Type of assay: functional, cell-based. A digest of the protocol:
(§1)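 Cells seeded at 10,000 cells/100 μl in medium with 10% serum and left 24 h in a humid 5% CO2 chamber to adhere. Compounds were then added at a range of concentrations for 48 h. MTT (5 mg/mL stock in PBS, 10 μl per well) was added for 2 h.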

Assay [2] deals with A549. In words: Cytotoxicity against human A549 cells after 48 hrs by MTT assay. Type of assay: functional, cell-based. To be noted: A549, 48 h. A digest of the protocol: as §1
Assay [3] relates to MDA-MB-231. In words: Cytotoxicity against human MDA-MB-231 cells after 48 hrs by MTT assay. Type of assay: functional, cell-based. To be noted: MDA-MB-231, 48 h. A digest of the protocol:
as §1

Assay [4] deals with MRC5. In words: Cytotoxicity against human MRC5 cells after 48 hrs by MTT assay. Type of assay: cell-based. To be noted: MRC5, 48 h. A digest of the protocol:
as §1

Take `O=C1Nc2ccccc2C1(c1c(-c2ccccc2)[nH]c2ccccc12)c1c(-c2ccccc2)[nH]c2ccccc12`: the 50% inhibitory concentration (IC50) in assay [1] is 9.6 µM; in assay [2], 8.91 µM; in assay [3], greater than 100 µM; in assay [4], greater than 100 µM.
Consider `O=C1Nc2ccccc2C1=O` [ISATIN], for which the IC50 in assay [1] is 9.84 µM; in assay [2], 13.5 µM; in assay [3], greater than 100 µM; in assay [4], greater than 100 µM.
Take `COc1cccc2c1C(=O)c1c(O)c3c(c(O)c1C2=O)C[C@@](O)(C(=O)CO)C[C@@H]3O[C@H]1C[C@H](N)[C@H](O)[C@H](C)O1` [DOXORUBICIN]: the IC50 in assay [1] worked out at 0.97 µM; in assay [2], 15.1 µM; in assay [3] it was 8.14 µM; in assay [4] it was 14.8 µM.
Taken in the same sequence, the figures for `O=C1Nc2ccccc2C1(c1c[nH]c2ccc([N+](=O)[O-])cc12)c1c[nH]c2ccc([N+](=O)[O-])cc12` were 0.99 µM, 7.9 µM, 9.98 µM and greater than 100 µM.
With `O=C1Nc2ccccc2C1(c1c[nH]c2ccc(Cl)cc12)c1c[nH]c2ccc(Cl)cc12`, the IC50 is 1.31 µM in assay [1], greater than 100 µM in assay [2], 10 µM in assay [3] and greater than 100 µM in assay [4].
Turning to `O=C1Nc2ccc(Cl)cc2C1(c1c[nH]c2ccc(Br)cc12)c1c[nH]c2ccc(Br)cc12`, the IC50 was 1.04 µM in assay [1], greater than 100 µM in assay [2], greater than 100 µM in assay [3] and greater than 100 µM in assay [4].
For the compound `COC(=O)c1ccc2[nH]cc(C3(c4c[nH]c5ccc(C(=O)OC)cc45)C(=O)Nc4ccc(Cl)cc43)c2c1`, the IC50 was 9.9 µM in assay [1], 71.5 µM in assay [2], 10 µM in assay [3] and greater than 100 µM in assay [4].
Taken in the same sequence, the figures for `Cc1[nH]c2ccc([N+](=O)[O-])cc2c1C1(c2c(C)[nH]c3ccc([N+](=O)[O-])cc23)C(=O)Nc2ccc(Cl)cc21` were 1.23 µM, 69.4 µM, 10.1 µM and greater than 100 µM.
On the same counts, the results for `Cc1[nH]c2ccc([N+](=O)[O-])cc2c1C1(c2c(C)[nH]c3ccc([N+](=O)[O-])cc23)C(=O)Nc2ccccc21` are 0.94 µM, 0.89 µM, 99.4 µM and greater than 100 µM.
In the case of `O=C1Nc2ccccc2C1(c1c[nH]c2ccc(Br)cc12)c1c[nH]c2ccc(Br)cc12`, the IC50 in assay [1] is 0.93 µM; in assay [2], 0.96 µM; in assay [3], 9.95 µM; in assay [4] it was greater than 100 µM.
On the same counts, the results for `Cc1[nH]c2ccccc2c1C1(c2c(C)[nH]c3ccccc23)C(=O)Nc2ccccc21` are 0.98 µM, 0.92 µM, greater than 100 µM and greater than 100 µM.
On the same counts, the results for `Cn1cc(C2(c3cn(C)c4ccccc34)C(=O)Nc3ccccc32)c2ccccc21` are 1.32 µM, greater than 100 µM, greater than 100 µM and greater than 100 µM.
On the same counts, the results for `N#Cc1ccc2[nH]cc(C3(c4c[nH]c5ccc(C#N)cc45)C(=O)Nc4ccccc43)c2c1` are 0.94 µM, 0.97 µM, 99.1 µM and greater than 100 µM.
In the case of `O=C1Nc2ccccc2C1(c1c[nH]c2ccccc12)c1c[nH]c2ccccc12`, the IC50 in assay [1] was 0.9 µM; in assay [2], 1.23 µM; in assay [3] it was greater than 100 µM; in assay [4] it was greater than 100 µM.
Regarding `O=C1Nc2ccc(Cl)cc2C1(c1c(-c2ccccc2)[nH]c2ccccc12)c1c(-c2ccccc2)[nH]c2ccccc12`, the IC50 in assay [1], in assay [2], in assay [3] and in assay [4] was greater than 100 µM each time.
As for `c1ccc2[nH]ccc2c1` [INDOLE], the IC50 was 1.78 µM in assay [1], greater than 100 µM in assay [2], greater than 100 µM in assay [3] and 15.6 µM in assay [4].
Consider `COC(=O)c1ccc2[nH]cc(C3(c4c[nH]c5ccc(C(=O)OC)cc45)C(=O)Nc4ccccc43)c2c1`, for which the IC50 in assay [1] is 0.98 µM; in assay [2], 0.75 µM; in assay [3] it was greater than 100 µM; in assay [4], greater than 100 µM.
